Laboratory results reported in ChEMBL document CHEMBL2093137, “WHO-TDR NTD Screening”.
≈ marks a conversion by molar mass, not a printed value. Values belong to the compound of their own block, whether it stands above or below them.

What was measured:
Schistosoma mansoni = test: WHO-TDR: Schistosomiasis; assay type: functional; set-up: concentration or dose not given beside the values
In short: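 Percent inhibition and IC50 describe activity against whole Schistosoma mansoni worms of the Puerto Rican strain, tested as larvae and/or adults. The compounds screened were a diverse set of 10,000 from Life Chemicals, filtered for drug-likeness and reactive groups. Testing followed previously published standard procedures, with a reference drug as positive control.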

Leishmania infantum = test: WHO-TDR: Leishmaniasis; assay type: functional, organism-based, Mus musculus; settings: Macrophage
In short: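 IC50 values describe antiparasitic potency in this whole-organism screen. Leishmania infantum MHOM/MA(BE)/67 amastigotes were tested inside murine peritoneal macrophages against a 10,000-compound diverse Life Chemicals library. A reference drug served as positive control.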

[1] = test system: Trypanosoma brucei brucei; test: WHO-TDR: Human African Trypanosomiasis (HAT); assay type: functional, organism-based; settings: Squib-427
In short: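 Following previously published standard procedures, with reference drugs as positive controls, a whole-organism assay was run against bloodstream-form Trypanosoma brucei, Squib 427 strain. The compounds, 10,000 in all, came from a diverse Life Chemicals library filtered for drug-likeness and reactive groups. Reported values are IC50 for antiparasitic potency.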

Plasmodium falciparum K1 = test: WHO-TDR: Malaria; assay type: functional, organism-based, Homo sapiens; settings: Erythrocyte
In short: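 Life Chemicals supplied the diverse library of 10,000 compounds, which had been filtered for drug-likeness and reactive groups. Each was screened against the K1 strain of Plasmodium falciparum at its intra-erythrocytic stage in human red blood cells, using previously published standard procedures and a reference drug as positive control. The table reports IC50 for antiplasmodial potency.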

Onchocerca lienalis = test: WHO-TDR: Onchocerciasis; assay type: functional; set-up: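 at 12.5 µM on microfilariae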
In short: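 Percent inhibition and IC50 describe activity against microfilariae of Onchocerca ochengi or Onchocerca lienalis, used as animal-pathogen substitutes for the human parasite. The compounds tested made up a 10,000-member diverse library from Life Chemicals.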

Trypanosoma cruzi = test: WHO-TDR: Chagas disease; assay type: functional, organism-based, Homo sapiens; settings: MRC5
In short: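 Intracellular amastigotes of the Trypanosoma cruzi Tulahuen CL2 beta-galactosidase strain, grown in MRC-5SV2 human lung fibroblast host cells, were tested in a whole-organism screen. The compounds came from a 10,000-member diverse Life Chemicals library that had been filtered for drug-likeness and reactive groups. Previously published standard procedures were followed, with a reference drug as positive control, and potency is reported as IC50.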

[2] = WHO-TDR: Cytotoxicity; assay type: toxicity, cell-based; settings: human, MRC5 cells

IC50 (Leishmania infantum): 0.451 µg/mL (≈ 1.05 µM) | IC50 [1]: 4.51 µg/mL (≈ 10.5 µM) | IC50 (Plasmodium falciparum K1): 1.72 µg/mL (≈ 4.01 µM)
Structure (SMILES): CN(C)CCCN(C(=O)CCOc1ccccc1)c1nc2cc3c(cc2s1)OCO3
% Inhibition (Schistosoma mansoni): 75% | % Inhibition (Onchocerca lienalis): 0% | IC50 (Trypanosoma cruzi): 0.433 µg/mL (≈ 1.01 µM) | IC50 [2]: 3.34 µg/mL (≈ 7.81 µM)

IC50 (Leishmania infantum): 4.24 µg/mL (≈ 10.6 µM) | IC50 [1]: 0.435 µg/mL (≈ 1.09 µM) | IC50 (Plasmodium falciparum K1): 0.324 µg/mL (≈ 0.809 µM)
Structure (SMILES): CN(C)CCCN(C(=O)c1ccc(N(C)C)cc1)c1nc2ccc(F)cc2s1
% Inhibition (Schistosoma mansoni): 0% | % Inhibition (Onchocerca lienalis): 0% | IC50 (Trypanosoma cruzi): 4.49 µg/mL (≈ 11.2 µM) | IC50 [2]: 4.1 µg/mL (≈ 10.2 µM)

IC50 (Leishmania infantum): 4.31 µg/mL (≈ 9.71 µM) | IC50 [1]: 0.942 µg/mL (≈ 2.12 µM) | IC50 (Plasmodium falciparum K1): 0.638 µg/mL (≈ 1.44 µM)
Structure (SMILES): CCN(CC)c1cc(C)nc(Nc2ccc(NC(=O)c3ccc(Br)o3)cc2)n1
% Inhibition (Schistosoma mansoni): 66.7% | % Inhibition (Onchocerca lienalis): -1% | IC50 (Trypanosoma cruzi): 0.344 µg/mL (≈ 0.774 µM) | IC50 [2]: 2.91 µg/mL (≈ 6.54 µM)

IC50 (Leishmania infantum): 4.55 µg/mL (≈ 10.5 µM) | IC50 [1]: 0.45 µg/mL (≈ 1.04 µM) | IC50 (Plasmodium falciparum K1): 0.653 µg/mL (≈ 1.51 µM)
Structure (SMILES): Cc1cccc2sc(N(CCCN(C)C)C(=O)c3ccccc3Br)nc12
% Inhibition (Schistosoma mansoni): 33.3% | % Inhibition (Onchocerca lienalis): 0% | IC50 (Trypanosoma cruzi): 4.76 µg/mL (≈ 11 µM) | IC50 [2]: 3.97 µg/mL (≈ 9.18 µM)

IC50 (Leishmania infantum): 5.53 µg/mL (≈ 10.4 µM) | IC50 [1]: 5.59 µg/mL (≈ 10.5 µM) | IC50 (Plasmodium falciparum K1): 3.44 µg/mL (≈ 6.46 µM)
Structure (SMILES): CN(C)CCCN(C(=O)c1ccc(S(=O)(=O)N(C)C2CCCCC2)cc1)c1nc2c(F)cccc2s1
% Inhibition (Schistosoma mansoni): 0% | % Inhibition (Onchocerca lienalis): 0% | IC50 (Trypanosoma cruzi): 5.16 µg/mL (≈ 9.69 µM) | IC50 [2]: 3.08 µg/mL (≈ 5.78 µM)

IC50 (Leishmania infantum): > 11 µg/mL | IC50 [1]: > 11 µg/mL | IC50 (Plasmodium falciparum K1): > 11 µg/mL
Structure (SMILES): CCOc1ccc(C(=O)Nc2nc3c(Cl)ccc(Cl)c3s2)cc1
% Inhibition (Schistosoma mansoni): 100% | % Inhibition (Onchocerca lienalis): 33.34% | IC50 (Trypanosoma cruzi): > 11 µg/mL | IC50 [2]: > 11 µg/mL

IC50 (Leishmania infantum): 5.04 µg/mL (≈ 10.5 µM) | IC50 [1]: 5.04 µg/mL (≈ 10.5 µM) | IC50 (Plasmodium falciparum K1): 2.42 µg/mL (≈ 5.03 µM)
Structure (SMILES): CN(C)S(=O)(=O)c1ccc(C(=O)Nc2nnc(SCC(=O)NCc3ccco3)s2)cc1
% Inhibition (Schistosoma mansoni): 0% | % Inhibition (Onchocerca lienalis): 6.7% | IC50 (Trypanosoma cruzi): 0.933 µg/mL (≈ 1.94 µM) | IC50 [2]: 3.06 µg/mL (≈ 6.36 µM)

IC50 (Leishmania infantum): 4.24 µg/mL (≈ 8.61 µM) | IC50 [1]: 0.435 µg/mL (≈ 0.882 µM) | IC50 (Plasmodium falciparum K1): 0.324 µg/mL (≈ 0.657 µM)
Structure (SMILES): COC(=O)c1ccc(NC(=O)CSc2nnc(NC(=O)c3cc(Cl)ccc3OC)s2)cc1
% Inhibition (Schistosoma mansoni): 16.7% | % Inhibition (Onchocerca lienalis): 0% | IC50 (Trypanosoma cruzi): 4.49 µg/mL (≈ 9.11 µM) | IC50 [2]: 4.1 µg/mL (≈ 8.31 µM)

IC50 (Leishmania infantum): 4.25 µg/mL (≈ 10.6 µM) | IC50 [1]: 4.25 µg/mL (≈ 10.6 µM) | IC50 (Plasmodium falciparum K1): 8.18 µg/mL (≈ 20.4 µM)
Structure (SMILES): CN(C)CCCN(C(=O)CCOc1ccccc1)c1nc2c(F)cccc2s1
% Inhibition (Schistosoma mansoni): 0% | % Inhibition (Onchocerca lienalis): 0% | IC50 (Trypanosoma cruzi): 0.409 µg/mL (≈ 1.02 µM) | IC50 [2]: 1.94 µg/mL (≈ 4.83 µM)

The remaining lines, values behind:

Structure (SMILES): O=S(=O)(NCC(c1cccnc1)N1CCN(c2ccccc2F)CC1)c1cc(F)ccc1F (centres undefined)
% Inhibition (Schistosoma mansoni): 0% | IC50 (Leishmania infantum): > 14.3 µg/mL | IC50 [1]: 4.74 µg/mL (≈ 9.95 µM) | IC50 (Plasmodium falciparum K1): 4.27 µg/mL (≈ 8.96 µM) | % Inhibition (Onchocerca lienalis): 0% | IC50 (Trypanosoma cruzi): 0.265 µg/mL (≈ 0.556 µM) | IC50 [2]: > 14.3 µg/mL

Structure (SMILES): CCOC(=O)Cn1/c(=N/C(=O)c2ccccc2Br)sc2cc(S(C)(=O)=O)ccc21
% Inhibition (Schistosoma mansoni): 100% | IC50 (Leishmania infantum): > 14.9 µg/mL | IC50 [1]: > 14.9 µg/mL | IC50 (Plasmodium falciparum K1): > 14.9 µg/mL | % Inhibition (Onchocerca lienalis): 0% | IC50 (Trypanosoma cruzi): > 14.9 µg/mL | IC50 [2]: > 14.9 µg/mL

Structure (SMILES): COc1ccc(CCNC(=O)CSc2nnc(NC(=O)c3cc(Cl)ccc3Cl)s2)cc1OC
% Inhibition (Schistosoma mansoni): 8.3% | IC50 (Leishmania infantum): 4.54 µg/mL (≈ 8.61 µM) | IC50 [1]: 0.352 µg/mL (≈ 0.668 µM) | IC50 (Plasmodium falciparum K1): 0.398 µg/mL (≈ 0.755 µM) | % Inhibition (Onchocerca lienalis): 13.3% | IC50 (Trypanosoma cruzi): 0.239 µg/mL (≈ 0.452 µM) | IC50 [2]: 0.526 µg/mL (≈ 0.997 µM)

Structure (SMILES): Fc1ccccc1CSc1ccc(-c2ccccn2)nn1
% Inhibition (Schistosoma mansoni): 8.3% | IC50 (Leishmania infantum): > 8.92 µg/mL | IC50 [1]: > 8.92 µg/mL | IC50 (Plasmodium falciparum K1): > 8.92 µg/mL | % Inhibition (Onchocerca lienalis): 97% | IC50 (Trypanosoma cruzi): > 8.92 µg/mL | IC50 [2]: > 8.92 µg/mL

Structure (SMILES): C=CCn1/c(=N/C(=O)c2ccccc2I)sc2cc(S(C)(=O)=O)ccc21
% Inhibition (Schistosoma mansoni): 100% | IC50 (Leishmania infantum): > 15 µg/mL | IC50 [1]: > 15 µg/mL | IC50 (Plasmodium falciparum K1): > 15 µg/mL | % Inhibition (Onchocerca lienalis): 20% | IC50 (Trypanosoma cruzi): > 15 µg/mL | IC50 [2]: > 15 µg/mL

Structure (SMILES): O=C(CCS(=O)(=O)c1ccccc1)Nc1nc(-c2cccc3ccccc23)cs1
% Inhibition (Schistosoma mansoni): 0% | IC50 (Leishmania infantum): 4.06 µg/mL (≈ 9.62 µM) | IC50 [1]: 3.87 µg/mL (≈ 9.15 µM) | IC50 (Plasmodium falciparum K1): 0.126 µg/mL (≈ 0.297 µM) | % Inhibition (Onchocerca lienalis): 6.7% | IC50 (Trypanosoma cruzi): 0.657 µg/mL (≈ 1.55 µM) | IC50 [2]: 1.67 µg/mL (≈ 3.96 µM)

Structure (SMILES): CCS(=O)(=O)c1ccc(-c2cccc(NC(=O)c3cc(Cl)ccc3Cl)c2)nn1
% Inhibition (Schistosoma mansoni): 100% | IC50 (Leishmania infantum): 4.24 µg/mL (≈ 9.71 µM) | IC50 [1]: > 13.1 µg/mL | IC50 (Plasmodium falciparum K1): > 13.1 µg/mL | % Inhibition (Onchocerca lienalis): 0% | IC50 (Trypanosoma cruzi): > 13.1 µg/mL | IC50 [2]: > 13.1 µg/mL

Structure (SMILES): O=C(CSc1nnc(NC(=O)COc2ccc(Cl)cc2)s1)NCC1CCCO1 (centres undefined)
% Inhibition (Schistosoma mansoni): 0% | IC50 (Leishmania infantum): 0.466 µg/mL (≈ 1.05 µM) | IC50 [1]: 2 µg/mL (≈ 4.52 µM) | IC50 (Plasmodium falciparum K1): 3.42 µg/mL (≈ 7.71 µM) | % Inhibition (Onchocerca lienalis): 13.3% | IC50 (Trypanosoma cruzi): 0.416 µg/mL (≈ 0.939 µM) | IC50 [2]: 3.54 µg/mL (≈ 7.99 µM)
